Measurements from ChEMBL document CHEMBL4627259, “Discovery of LY3325656: A GPR142 agonist suitable for clinical testing in human” (Bioorg Med Chem Lett, 2020).

What was measured:
[1] = Drug metabolism in dog microsomes assessed as drug turnover at 20 uM measured after 30 mins by LCMS analysis; type: ADME, Canis lupus familiaris, Microsome; conditions: read-out: Drug metabolism
In short: (§1)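 High-throughput microsomal stability: compound at 20 uM incubated with mouse, rat, dog or human liver microsomes at 37 °C; percent parent remaining measured after 30 min and reported as % turnover.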

[2] = biological target: T1, Probable G-protein coupled receptor 142 (Homo sapiens, UniProt Q7Z601); assay: Agonist activity at human GPR142 receptor expressed in HEK293 cells assessed as accumulation of inositol phosphate incubated for 1 hr followed by IP1-d2 addition by HTRF assay; type: functional, cell-based
T1 sequence (Q7Z601 whole entry): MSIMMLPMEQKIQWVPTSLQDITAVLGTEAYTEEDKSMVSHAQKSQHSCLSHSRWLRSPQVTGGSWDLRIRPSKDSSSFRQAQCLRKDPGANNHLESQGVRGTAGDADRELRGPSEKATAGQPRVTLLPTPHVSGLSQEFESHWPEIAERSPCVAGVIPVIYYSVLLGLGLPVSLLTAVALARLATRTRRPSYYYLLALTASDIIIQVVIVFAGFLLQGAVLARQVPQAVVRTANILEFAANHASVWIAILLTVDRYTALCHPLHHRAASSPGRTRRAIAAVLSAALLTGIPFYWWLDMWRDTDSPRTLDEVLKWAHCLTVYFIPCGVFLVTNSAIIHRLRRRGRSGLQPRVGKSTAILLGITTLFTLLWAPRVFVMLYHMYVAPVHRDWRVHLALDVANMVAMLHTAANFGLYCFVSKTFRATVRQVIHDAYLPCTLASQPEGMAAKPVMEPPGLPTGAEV
In short: (§2)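 HEK293 cells stably expressing human GPR142 (DMEM, 10% FBS, 800 ug/mL G418, 37 °C, 5% CO2), seeded 5000 cells/well and left 18 h to attach. Compounds added at 30 uM to 1 nM, 1 h incubation in HBSS (+Ca, +Mg), 0.1% BSA, 50 mM LiCl, 20 mM HEPES pH 7.2. IP-1 HTRF read-out: IP1-d2 then cryptate, 1 h at 25 °C, 665/620 nm ratio converted via IP-1 standard curve; EC50 by 4-parameter logistic fit.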

[3] = Drug metabolism in human microsomes assessed as drug turnover at 20 uM measured after 30 mins by LCMS analysis; type: ADME, Microsome; conditions: read-out: Drug metabolism; in short: as §1
[4] = biological target: T2, Probable G-protein coupled receptor 142 (Homo sapiens) (UniProt Q7Z601); assay: Agonist activity at human GPR142 receptor expressed in HEK293 cells assessed as accumulation of inositol phosphate at 30 uM to 1 nM incubated for 1 hr followed by IP1-d2 addition by HTRF assay relative to control; type: functional, cell-based; in short: as §2
T2 sequence (whole entry): T1 sequence (Q7Z601 whole entry)

[5] = Drug metabolism in mouse microsomes assessed as drug turnover at 20 uM measured after 30 mins by LCMS analysis; type: ADME, Microsome; conditions: read-out: Drug metabolism; in short: as §1
[6] = Drug metabolism in rat microsomes assessed as drug turnover at 20 uM measured after 30 mins by LCMS analysis; type: ADME, Microsome; conditions: read-out: Drug metabolism; in short: as §1

Compound	metabolised at 0.5 h, 20 µM [1] [%]	EC50 [2] [nM]	metabolised at 0.5 h, 20 µM [3] [%]	Emax [4] [%]	metabolised at 0.5 h, 20 µM [5] [%]	metabolised at 0.5 h, 20 µM [6] [%]
Cc1ncn(CC#N)c1NC(=O)[C@H]1CCC[C@@H](N(C)C(=O)c2cccc(C(F)(F)F)c2)C1	6	93	26	96	56	21
Cc1ncn(CC(F)F)c1NC(=O)[C@H]1CCC[C@@H](N(C)C(=O)c2cccc(Cl)c2)C1	19	104	51	99	54	79
Cc1ncn(CC(F)(F)F)c1NC(=O)[C@H]1CCC[C@@H](N(C)C(=O)c2cccc(OC(F)(F)F)c2)C1	51	110	76	114	86	56
CN(C(=O)c1cccc(Cl)c1)[C@@H]1CCO[C@H](c2nnc(-c3cnc4ccccn34)[nH]2)C1	46	35	29	102	66	23

The next lines start with the values.

metabolised at 0.5 h, 20 µM [1] [%]	EC50 [2] [nM]	metabolised at 0.5 h, 20 µM [3] [%]	Emax [4] [%]	metabolised at 0.5 h, 20 µM [5] [%]	metabolised at 0.5 h, 20 µM [6] [%]	Compound
24	147	20	103	38	29	Cc1ncn(CC2CN(C)C2)c1NC(=O)[C@H]1CCC[C@@H](N(C)C(=O)c2cccc(C(F)(F)F)c2)C1
38	63	58	105	64	59	Cc1ncn(CC(F)F)c1NC(=O)[C@H]1CCC[C@@H](N(C)C(=O)c2cccc(C(F)(F)F)c2)C1
